PostGolgi yeast = growth inhibition of a yeast mutant, post-Golgi transport screen; AID 739; 0.9% of 98,000 active; inhibition, % at 10 µM; post-Golgi transport phenotypic cell assay;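 further: yeast cells grown in 1536-well plates; yeast grown about 18 h at 30C before absorbance read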
Ecoli tolC = growth inhibitors of E. coli BW25113 tolC mutant. OD615. growth inhibition, % at 10 µM (by protocol). 2.2% of 65,000 active;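 active means growth inhibition at or above a cutoff equal to the mean over every tested compound plus 3 SD, cut at about 60% in these data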;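 further: growth measured after 20 h incubation at 37 °C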
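signal = optical density read at 615 nm | test system = E. coli ΔtolC::kan strain BW25113 | timing = 20 h compound exposure of bacteria at 37 °C | buffer or medium = LB medium plus 50 µg/mL kanamycin | compound dosing = 10 µM final, single dose | evaluation = % inhibition of E. coli growth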
PostGolgi ctrl = growth of the yeast control strain, post-Golgi counter-screen; efflux-deficient yeast background strain, growth absorbance A615, 16 h; inhibition, % at 10 µM; 5% of 98,000 active; AID 738
PLAP activator = human PLAP activation. 1.2% of 96,000 active. purified PLAP enzyme, luminescent substrate read-out; hits give high values. P05187. activation fold at 20 µM; in the data active means activation fold above about 2
HePTP inhibitor = inhibitors of human HePTP phosphatase; P35236; inhibition, % at 20 µM; recombinant HePTP phosphatase activity, OD absorbance; AID 521; 0.64% of 110,000 active; in the data active means inhibition above about 50%;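 further: plate controls were vehicle for no effect and reference inhibitor for full effect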
Target sequence (P35236 whole entry, looked up): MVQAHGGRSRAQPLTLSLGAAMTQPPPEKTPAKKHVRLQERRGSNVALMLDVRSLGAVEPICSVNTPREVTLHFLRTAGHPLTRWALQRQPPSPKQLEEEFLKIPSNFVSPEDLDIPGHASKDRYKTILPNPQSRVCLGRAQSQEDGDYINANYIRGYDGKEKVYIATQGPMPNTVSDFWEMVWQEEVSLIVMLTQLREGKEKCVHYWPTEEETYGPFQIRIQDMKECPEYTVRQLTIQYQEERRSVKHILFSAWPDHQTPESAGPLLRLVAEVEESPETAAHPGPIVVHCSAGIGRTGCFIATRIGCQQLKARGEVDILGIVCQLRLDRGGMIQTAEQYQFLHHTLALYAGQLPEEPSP
Ecoli WT expand = growth inhibitors of E. coli BW25113 wild type; OD600 absorbance; growth inhibition, % at 100 µM; 0.15% of 98,000 active; AID 710;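 active means growth inhibition above about 50% at one test dose, limit read from the data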;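 further: growth measured after 20 h incubation at 37 °C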
* hit, by the source's call; · = not tested or not shown. Sampled rows, rich in hits. Any-hit rate of the full collection: about 5.5%. Unless noted, no stated cut-off is given here; in the data, active means inhibition above about 30%; inactive means the rest.

SMILES | PostGolgi yeast | Ecoli tolC | PostGolgi ctrl | PLAP activator | HePTP inhibitor | Ecoli WT expand
CCc1c(O)nc(SCC(=O)Nc2ccc(C)cc2)n(C2CCCCC2)c1=O | 10 | 78* | -1 | 1.4 | 10 | 1
COC(OC)C12c3ccccc3C(c3ccccc31)C1C(=O)N(c3cccc(C)c3C)C(=O)C12 (stereo unspecified) | · | · | · | · | -18 | ·
CCCC(=O)Nc1nc(C)c(-c2csc(Nc3ccc(Cl)cc3)n2)s1 | 23 | · | 56* | 1 | · | -9
Cc1ccc(/C=N/NC(=O)CSc2nc3ccccc3[nH]2)o1 | · | · | · | · | -6 | ·
O=C(NCc1ccco1)c1ccccc1Nc1ccc(F)cc1 | -5 | 5 | 32* | 0.7 | 12 | 2
CCOC(=O)c1nnc(-c2ccc(C)cc2)nc1Oc1ccccc1Cl | -2 | · | 47* | 0.9 | · | -5
Fc1ccc(-c2nc3nc4ccccc4nc3n2Cc2ccco2)cc1 | 5 | 5 | 32* | 0.8 | 5 | -14
O=C(NC1CCCCC1)N1CCN(c2cccc(Cl)c2)CC1 | · | · | · | · | 5 | ·
N#CC(C(=O)OC1CCCCC1)c1nc2ccccc2nc1N1CCOCC1 (stereo unspecified) | 0 | 19 | 40* | 1 | 10 | -5
O=C1CCCC2=C1C(c1cccs1)n1nc(SCc3ccccc3F)nc1N2 (stereo unspecified) | 3 | 28 | 16 | · | -7 | -10
CC(C)(C)C1CCc2c(sc(NC(=O)/C=C/c3ccco3)c2C(N)=O)C1 (stereo unspecified) | · | · | · | · | -2 | ·
Cc1ccc(C(=O)NCCCCNC(=O)c2ccc(C)o2)o1 | 2 | 7 | -1 | 1.1 | 4 | 17
Cc1ccc2c(c1)[nH]c1c(N3CCN(Cc4ccccc4)CC3)ncnc12 | 0 | 100* | 14 | 1 | 1 | -7
COc1ccccc1NC(=O)CCN1CCN(Cc2ccccc2)CC1 | 4 | · | 8 | 2* | · | -16
N#Cc1nc(COc2cccc(Cl)c2)oc1N1CCCC1 | 17 | 32 | 28 | 1 | 2 | -3
C=CCn1c(SCC(N)=O)nnc1-c1cccc(Br)c1 | -6 | 2 | 18 | 0.9 | -3 | 1
CC1CN(S(=O)(=O)c2ccc(NC(=O)CCN3C(=O)c4ccccc4C3=O)cc2)CC(C)O1 (stereo unspecified) | 4 | -3 | -3 | 1.1 | 0 | 0
CN(C)c1ccc(-c2nn3c(-c4ccncc4)nnc3s2)cc1 | · | 84* | · | · | 3 | ·
COc1ccc(/C=N/n2c(-c3cccs3)n[nH]c2=S)cc1 | 2 | · | 40* | 0.9 | · | 2
COc1cc(NC(=O)c2ccc(C(C)(C)C)cc2)c(OC)cc1Cl | · | · | · | · | 2 | ·
CCC(=O)Nc1nc2n(n1)C(c1ccc(OC)cc1)C=C(c1ccccc1)N2 (stereo unspecified) | -1 | · | 9 | 1.3 | · | -11
CC1=C(C(=O)OCCc2ccccc2)C(c2ccccc2F)CC(=O)N1 (stereo unspecified) | · | · | · | · | 4 | ·
COc1ccccc1NC(=O)C1=C(C)NC(=O)NC1c1cc(OC)c(OC)c(OC)c1 (stereo unspecified) | · | · | · | · | 3 | ·
CCOC(=O)c1nnc(-c2ccc(C)cc2)nc1Oc1ccc(Cl)cc1Cl | 12 | · | 35* | 1.1 | · | -15
COc1cccc(C(=O)Nc2nnc(-c3ccc(F)cc3)o2)c1 | · | 16 | · | · | 2 | ·
SMILES | PostGolgi yeast | Ecoli tolC | PostGolgi ctrl | PLAP activator | HePTP inhibitor | Ecoli WT expand
CCOC(=O)CSc1nc2ccccc2c(=O)n1Cc1ccco1 | 3 | 10 | 20 | 1 | 5 | 2
CCOc1ccc(-c2nc(C#N)c(N3CCCCCC3)o2)cc1 | -3 | 68* | 18 | 1.5 | 3 | -14
O=C(Nc1nc2n(n1)C(c1ccccc1)C=C(c1ccccc1)N2)c1ccco1 (stereo unspecified) | 19 | 5 | 12 | 2.9* | 5 | -5
CC(C)C(NS(=O)(=O)c1ccc(Cl)cc1)C(=O)NN (stereo unspecified) | · | · | · | · | 11 | ·
CC(C)c1ccc(C(=O)CSc2n[nH]c(-c3ccncc3)n2)cc1 | 95* | · | 63* | 1.1 | · | -2
CC1(C)Cc2c(cnn2-c2ccccc2)-c2c1c1ccccc1n2CC(O)CBr (stereo unspecified) | 23 | · | 44* | 1.1 | · | -2
COc1ccccc1N(C)S(=O)(=O)c1ccc(C(=O)NC2=NCCS2)cc1 | 7 | -5 | 6 | · | -1 | -1
COc1ccc(CC(=O)N2N=C(C)CC2(O)c2cccnc2)cc1 (stereo unspecified) | 13 | · | 3 | 2.1* | · | -1
COc1ccc(C2CC(=O)C3=C(C2)Nc2ccccc2NC3c2ccc(C(C)C)cc2)cc1 (stereo unspecified) | · | · | · | · | -7 | ·
COC(=O)C1=C(C)N(CCc2ccc(OC)c(OC)c2)C(=O)/C1=C\c1ccc2c(c1)OCO2 | · | · | · | · | 4 | ·
COc1ccccc1-c1noc(-c2cccs2)n1 | -2 | · | 32* | 0.8 | · | 3
O=C(O)c1cccc(N2C(=O)CC(Nc3ccc(N4CCOCC4)cc3)C2=O)c1 (stereo unspecified) | · | · | · | · | 61* | ·
CCOC(=O)N1CCN(c2nc(N(c3ccccc3)c3ccccc3)nc(-n3ccnc3)n2)CC1 | · | 66* | · | · | 6 | ·
Cc1nn(CCc2n[nH]c(=S)n2-c2ccc(F)c(Cl)c2)c(C)c1[N+](=O)[O-] | -1 | · | 3 | 1.2 | · | 6
